Results: ChEMBL document CHEMBL3046416, “Differential susceptibility to glyphosate among the Conyza weed species in Spain” (J Agric Food Chem, 2010)

What was measured:
Leaf [1] = assay: Drug absorption in Conyza bonariensis (hairy fleabane) assessed as translocation in treated leaf at […] measured after 96 hr by liquid scintillation spectrometry; type: ADME; settings: other
Summary of the method: (§1)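 Glyphosate-susceptible plants were grown in pots in a growth chamber (28/18 °C, 16 h photoperiod). They were treated with commercial glyphosate spiked with [14C]glyphosate (0.417 kBq μL-1; 1 g ai L-1, i.e. 200 g ai ha-1 in 200 L). Plants were harvested 96 h after treatment. Unabsorbed label was rinsed from the treated leaf with water-acetone (1:1). Plants were split into treated leaf, rest of shoot and root, and the rinsate was counted by liquid scintillation.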

Conyza bonariensis [2] = assay: Herbicidal activity against Conyza bonariensis (hairy fleabane) at bolting stage (BBHC32) assessed as growth inhibition measured after 21 days; type: functional
Summary of the method: (§2)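 Glyphosate-susceptible plants were grown in a growth chamber (28/18 °C day/night, 16 h photoperiod, 80% RH). Commercial glyphosate was sprayed from 50 cm in a laboratory spray chamber at rosette (BBCH 14-15), or, for C. bonariensis only, also at bolting (BBCH 32) or flowering (BBCH 55). Shoot fresh weight was taken 21 d later as % of untreated. Five replications of three plants each. ED50 came from a log-logistic regression of pooled data.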

[3] = Ratio of ED50 for hairy fleabane Conyza canadensis to ED50 for tall fleabane Conyza sumatrensis; type: functional
Root [4] = assay: Drug absorption in Conyza canadensis (horseweed) assessed as translocation in root at […] measured after 96 hr by liquid scintillation spectrometry; type: ADME; settings: erigeron canadensis; summary of the method: as §1
[5] = Ratio of ED50 for hairy fleabane Conyza bonariensis to ED50 for tall fleabane Conyza sumatrensis; type: functional
Root [6] = assay: Drug absorption in Conyza bonariensis (hairy fleabane) assessed as translocation in root at […] measured after 96 hr by liquid scintillation spectrometry; type: ADME; summary of the method: as §1
Root [7] = assay: Drug absorption in Conyza sumatrensis (tall fleabane) assessed as translocation in root at […] measured after 96 hr by liquid scintillation spectrometry; type: ADME; summary of the method: as §1
Conyza sumatrensis [8] = assay: Herbicidal activity against Conyza sumatrensis ( tall fleabane) at rosette stage (BBHC14 to 15) assessed as growth inhibition measured after 21 days; type: functional; summary of the method: as §2
Conyza sumatrensis [9] = assay: Drug absorption in Conyza sumatrensis (tall fleabane) assessed as translocation in rest of plant at […] measured after 96 hr by liquid scintillation spectrometry; type: ADME, organism-based; settings: in vivo; summary of the method: as §1
Conyza bonariensis [10] = assay: Herbicidal activity against Conyza bonariensis (hairy fleabane) at flowering stage (BBHC55) assessed as growth inhibition measured after 21 days; type: functional; summary of the method: as §2
Leaf [11] = assay: Drug absorption in Conyza canadensis (horseweed) assessed as translocation in treated leaf at […] measured after 96 hr by liquid scintillation spectrometry; type: ADME; settings: erigeron canadensis, other; summary of the method: as §1
Leaf [12] = assay: Drug absorption in Conyza sumatrensis (tall fleabane) assessed as translocation in treated leaf at […] measured after 96 hr by liquid scintillation spectrometry; type: ADME; settings: topical_or_ocular; summary of the method: as §1
Erigeron canadensis [13] = assay: Drug absorption in Conyza canadensis (horseweed) assessed as translocation in rest of plant at […] measured after 96 hr by liquid scintillation spectrometry; type: ADME, organism-based; settings: in vivo; summary of the method: as §1
Erigeron canadensis [14] = assay: Herbicidal activity against Conyza canadensis (horseweed) at rosette stage (BBHC14 to 15) assessed as growth inhibition measured after 21 days; type: functional; summary of the method: as §2
Conyza bonariensis [15] = assay: Herbicidal activity against Conyza bonariensis (hairy fleabane) at rosette stage (BBHC14 to 15) assessed as growth inhibition measured after 21 days; type: functional; summary of the method: as §2
Conyza bonariensis [16] = assay: Drug absorption in Conyza bonariensis (hairy fleabane) assessed as translocation in rest of plant at […] measured after 96 hr by liquid scintillation spectrometry; type: ADME, organism-based; settings: in vivo; summary of the method: as §1

**Q.** Which results are given for `O=C(O)CNCP(=O)(O)O` [GLYPHOSATE]?
**A.** Drug transport (Leaf [1]): 85.2%; ED50 (Conyza bonariensis [2]): 86.6 gAi/ha; Ratio ED50 [3]: 12; Drug transport (Root [4]): 2.8%; Ratio ED50 [5]: 5.4; Drug transport (Root [6]): 8.3%; Drug transport (Root [7]): 11.6%; ED50 (Conyza sumatrensis [8]): 2.9 gAi/ha; Drug transport (Conyza sumatrensis [9]): 5.9%; ED50 (Conyza bonariensis [10]): 117.5 gAi/ha; Drug transport (Leaf [11]): 93%; Drug transport (Leaf [12]): 82.4%; Drug transport (Erigeron canadensis [13]): 4%; ED50 (Erigeron canadensis [14]): 34.9 gAi/ha; ED50 (Conyza bonariensis [15]): 15.7 gAi/ha; Drug transport (Conyza bonariensis [16]): 6.4%
